Key:
[1] = biological target: GHB high-affinity binding site (Rattus norvegicus); experiment: Displacement of [3H]NCS-382 from GHB high-affinity binding site in rat brain homogenate
[2] = Displacement of [3H]muscimol from GABAA receptor in rat brain synaptic membranes; assay type: cell membranes, Membrane
Procedure, shortened: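 Washed synaptic membranes from adult male Sprague-Dawley rat cortex and central hemispheres in 50 mM Tris-HCl pH 7.4. 100 µg protein was incubated with 5 nM [3H]muscimol and 0.1 mM displacer at 0 °C for 60 min. Nonspecific binding was set with 1 mM GABA. Bound counts were read by filtration and scintillation. Triplicates, at least two independent experiments.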

[3] = Displacement of [3H]GABA from GABAB receptor in rat brain synaptic membranes; assay type: cell membranes, Membrane
Procedure, shortened: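 Adult male Sprague-Dawley rat cortex and central hemisphere synaptic membranes, thawed and washed four times by homogenization in 50 mM Tris-HCl pH 7.4 and 48000g spins at 4 °C. 200 µg protein was incubated with 5 nM [3H]GABA, 40 µM isoguvacine to saturate GABAA sites, and 0.1 mM displacer in Tris-HCl with 2.5 mM CaCl2, pH 7.4, for 45 min at 25 °C. Nonspecific binding was set with 0.1 mM baclofen. Bound counts were read by filtration and scintillation.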

For `O=C([O-])CCC(O)c1ccc(/C=C/c2ccccc2)cc1.[Li+]` (stereo unspecified), the Ki [1] was 160 nM, the pKi [1] was 6.79 and the IC50 [2] was greater than 100000 nM. The IC50 [3] was greater than 100000 nM.

Compound `O=C(O)CCC(=O)c1ccc(Br)cc1` has a Ki [1] of 17000 nM and a pKi [1] of 4.61.

`O=C([O-])CCC(O)c1ccc(/C=C/c2cccc(Cl)c2)cc1.[Li+]` (stereo unspecified) showed a Ki [1] of 79 nM and a pKi [1] of 7.11.

With `Cc1ncsc1/C=C/c1ccc(C(O)CCC(=O)[O-])cc1.[Li+]` (stereo unspecified) the Ki [1] was 250 nM and the pKi [1] was 6.62.

Work on `O=C([O-])CCC(O)c1ccc(OCc2ccco2)cc1.[Li+]` (racemic) yielded a Ki [1] of 200 nM and a pKi [1] of 6.72.

In the case of `COc1ccc(/C=C/c2ccc(C(O)CCC(=O)[O-])cc2)cc1.[Li+]` (stereo unspecified), the Ki [1] is reported as 180 nM and the pKi [1] is reported as 6.75.

In the case of `O=C([O-])CCC(O)c1ccc(OCc2cccs2)cc1.[Li+]` (racemic), the Ki [1] is reported as 96 nM and the pKi [1] is reported as 7.03.

`O=C([O-])CCC(O)c1ccc(OCc2ccccc2F)cc1.[Li+]` (racemic) gave a Ki [1] of 41 nM and a pKi [1] of 7.39.

`O=C([O-])CCC(O)c1ccc(OCc2ccccc2I)cc1.[Li+]` (racemic) gave a Ki [1] of 60 nM, a pKi [1] of 7.22 and an IC50 [2] greater than 100000 nM. It also gave an IC50 [3] greater than 100000 nM.

With `O=C([O-])CCC(O)c1ccc(Cc2ccccc2)cc1.[Li+]` (racemic) the Ki [1] was 120 nM and the pKi [1] was 6.94.

For `O=C([O-])CCC(O)c1ccc(OCc2ccc(Br)cc2)cc1.[Li+]` (racemic), the Ki [1] was 34 nM and the pKi [1] was 7.48.

Compound `O=C([O-])CCC(O)c1ccc(/C=C/c2ccncc2)cc1.[Li+]` (stereo unspecified) has a Ki [1] of 340 nM and a pKi [1] of 6.49.

Work on `O=C([O-])CCC(O)c1ccc(Br)cc1.[Li+]` (racemic) yielded a Ki [1] of 1100 nM and a pKi [1] of 5.96.

`O=C([O-])CCC(O)c1ccc(/C=C/c2ccccc2Cl)cc1.[Li+]` (stereo unspecified) showed a Ki [1] of 54 nM and a pKi [1] of 7.28.

`O=C([O-])CCC(O)c1ccc(-c2ccccc2)cc1.[Li+]` (racemic) showed a Ki [1] of 440 nM and a pKi [1] of 6.36.

In the case of `O=C(O)CCC(=O)c1ccc(CCc2ccccc2)cc1`, the Ki [1] is reported as 8800 nM and the pKi [1] is reported as 5.07.

`O=C([O-])CCC(O)c1ccc(CCc2ccccc2)cc1.[Li+]` (racemic) showed a Ki [1] of 75 nM, a pKi [1] of 7.13 and an IC50 [2] greater than 100000 nM. It also gave an IC50 [3] greater than 100000 nM.

`O=C(O)CCC(=O)c1ccc(Cc2ccccc2)cc1` gave a Ki [1] of 15000 nM and a pKi [1] of 4.83.

With `O=C([O-])CCC(O)c1ccc(/C=C/c2ccccn2)cc1.[Li+]` (stereo unspecified) the Ki [1] was 230 nM and the pKi [1] was 6.67.

For `O=C([O-])CC[C@@H](O)c1ccc(OCc2ccccc2I)cc1.[Li+]` (racemic), the Ki [1] was 22 nM and the pKi [1] was 7.68.

With `O=C(O)CCCc1ccc(CCc2ccccc2)cc1` the Ki [1] was 1200 nM and the pKi [1] was 6.01.

`O=C([O-])CCC(O)c1ccc(OCc2cccc(F)c2)cc1.[Li+]` (racemic) showed a Ki [1] of 63 nM and a pKi [1] of 7.22.

`O=C([O-])CCC(O)c1ccc(OCc2ccc(F)cc2)cc1.[Li+]` (racemic) gave a Ki [1] of 93 nM and a pKi [1] of 7.03.

Work on `O=C([O-])CCC(O)c1ccc(OCc2cccc(I)c2)cc1.[Li+]` (racemic) yielded a Ki [1] of 75 nM and a pKi [1] of 7.12.

For `O=C(O)CCC(O)c1ccc(OCc2cccc(Br)c2)cc1` (racemic), the Ki [1] was 51 nM and the pKi [1] was 7.32.

In the case of `O=C([O-])CC[C@H](O)c1ccc(OCc2ccccc2I)cc1.[Li+]`, the Ki [1] is reported as 220 nM and the pKi [1] is reported as 6.66.

Work on `O=C([O-])CCC(O)c1ccc(OCc2ccccc2Br)cc1.[Li+]` (racemic) yielded a Ki [1] of 53 nM and a pKi [1] of 7.28.

In the case of `O=C([O-])CCC(O)c1ccc(OCc2ccccc2)cc1.[Li+]` (racemic), the Ki [1] is reported as 110 nM, the pKi [1] is reported as 6.96 and the IC50 [2] is reported as greater than 100000 nM. The IC50 [3] was greater than 100000 nM.

`O=C([O-])CCC(O)c1ccc(OCc2ccc(I)cc2)cc1.[Li+]` (racemic) gave a Ki [1] of 62 nM and a pKi [1] of 7.21.

Source: ChEMBL document CHEMBL1151760, “Novel high-affinity and selective biaromatic 4-substituted gamma-hydroxybutyric acid (GHB) analogues as GHB ligands: design, synthesis, and binding studies” (J Med Chem, 2008)
